Experimental data: ChEMBL document CHEMBL1140118, “Design, synthesis, and structure-activity relationships of novel insulin receptor tyrosine kinase activators” (J Med Chem, 2008)
The source made the active and inactive calls. No cut-off for these calls is given here.

Assays:
Insulin receptor = Insulin receptor (Mus musculus, UniProt P15208); test: Activation of insulin receptor tyrosine kinase in mouse 3T3-L1 cells assessed as increase in 2-deoxy-D-[14C]glucose transport in presence of insulin; type: cell-based
Sequence of Insulin receptor (P15208 28-748 limits assumed): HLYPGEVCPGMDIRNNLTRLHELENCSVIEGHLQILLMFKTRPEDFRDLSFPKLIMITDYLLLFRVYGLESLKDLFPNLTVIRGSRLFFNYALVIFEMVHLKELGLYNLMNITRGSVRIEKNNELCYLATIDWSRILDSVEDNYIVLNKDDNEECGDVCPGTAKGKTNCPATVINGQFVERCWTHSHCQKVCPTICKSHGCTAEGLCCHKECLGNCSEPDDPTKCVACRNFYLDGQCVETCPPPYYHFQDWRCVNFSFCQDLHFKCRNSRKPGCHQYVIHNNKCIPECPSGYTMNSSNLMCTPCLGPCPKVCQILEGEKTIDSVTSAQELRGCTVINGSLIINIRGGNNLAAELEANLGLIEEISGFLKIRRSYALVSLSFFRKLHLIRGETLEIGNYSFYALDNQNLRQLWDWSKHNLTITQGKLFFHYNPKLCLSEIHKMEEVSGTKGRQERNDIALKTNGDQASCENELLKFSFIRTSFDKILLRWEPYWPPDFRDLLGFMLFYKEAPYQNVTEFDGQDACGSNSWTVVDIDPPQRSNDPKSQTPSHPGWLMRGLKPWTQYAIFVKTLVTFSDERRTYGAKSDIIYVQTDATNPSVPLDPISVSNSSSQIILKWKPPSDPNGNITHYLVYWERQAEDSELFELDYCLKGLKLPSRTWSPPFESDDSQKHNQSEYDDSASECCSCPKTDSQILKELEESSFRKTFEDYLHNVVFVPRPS
Sequence of Insulin receptor (P15208 753-1372 limits assumed): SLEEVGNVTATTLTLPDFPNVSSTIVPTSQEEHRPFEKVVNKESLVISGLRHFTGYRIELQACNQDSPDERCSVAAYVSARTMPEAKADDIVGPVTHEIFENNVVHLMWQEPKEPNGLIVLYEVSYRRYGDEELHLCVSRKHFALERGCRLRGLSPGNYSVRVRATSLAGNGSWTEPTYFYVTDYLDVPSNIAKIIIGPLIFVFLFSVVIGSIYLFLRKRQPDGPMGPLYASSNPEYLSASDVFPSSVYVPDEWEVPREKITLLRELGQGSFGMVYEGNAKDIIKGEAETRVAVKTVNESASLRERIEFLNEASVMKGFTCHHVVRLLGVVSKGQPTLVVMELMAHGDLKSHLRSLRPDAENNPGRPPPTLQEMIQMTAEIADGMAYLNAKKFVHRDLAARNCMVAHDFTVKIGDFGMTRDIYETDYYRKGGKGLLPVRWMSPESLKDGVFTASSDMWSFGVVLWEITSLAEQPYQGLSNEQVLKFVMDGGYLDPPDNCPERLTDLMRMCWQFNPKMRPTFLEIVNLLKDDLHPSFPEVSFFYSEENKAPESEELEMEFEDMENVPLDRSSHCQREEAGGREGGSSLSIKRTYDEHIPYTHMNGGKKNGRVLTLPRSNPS
Procedure, shortened: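 Differentiated, 16 h serum-starved 3T3-L1 adipocytes were exposed to compound plus 5.6 nM insulin (submaximal) for 30 min at 37 °C. They were then pulsed 30 min with 0.5 µCi/mL 2-deoxy-D-[14C]glucose and lysate counts were read. Four concentrations were tested in triplicate. EC50 came from nonlinear regression of untransformed data, given as mean ± SEM when n ≥ 3.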

[1] = biological target: Insulin receptor (Mus musculus) (UniProt P15208); test: Activation of insulin receptor tyrosine kinase in mouse 3T3-L1 cells assessed as increase in 2-deoxy-D-[14C]glucose transport in absence of insulin; type: cell-based
Sequence of Insulin receptor (Mus musculus) (P15208 28-748 limits assumed): as the sequence (P15208 28-748 limits assumed) above
Sequence of Insulin receptor (Mus musculus) (P15208 753-1372 limits assumed): as the sequence (P15208 753-1372 limits assumed) above
Procedure, shortened: (§1)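 Differentiated 3T3-L1 adipocytes (induced 72 h with dexamethasone, IBMX and insulin, then 48 h with insulin, then 4 days in normal medium) were serum-starved 16 h in 0.1% BSA. Compound was added without insulin for 30 min at 37 °C. Uptake of 0.5 µCi/mL 2-deoxy-D-[14C]glucose over 30 min was read by scintillation counting of lysates after a cold PBS rinse.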

[2] = biological target: Insulin receptor (Homo sapiens) (UniProt P06213); test: Effect on autophosphorylation of human insulin receptor cytoplasmic kinase domain
Sequence of Insulin receptor (Homo sapiens) (P06213 28-758 limits assumed): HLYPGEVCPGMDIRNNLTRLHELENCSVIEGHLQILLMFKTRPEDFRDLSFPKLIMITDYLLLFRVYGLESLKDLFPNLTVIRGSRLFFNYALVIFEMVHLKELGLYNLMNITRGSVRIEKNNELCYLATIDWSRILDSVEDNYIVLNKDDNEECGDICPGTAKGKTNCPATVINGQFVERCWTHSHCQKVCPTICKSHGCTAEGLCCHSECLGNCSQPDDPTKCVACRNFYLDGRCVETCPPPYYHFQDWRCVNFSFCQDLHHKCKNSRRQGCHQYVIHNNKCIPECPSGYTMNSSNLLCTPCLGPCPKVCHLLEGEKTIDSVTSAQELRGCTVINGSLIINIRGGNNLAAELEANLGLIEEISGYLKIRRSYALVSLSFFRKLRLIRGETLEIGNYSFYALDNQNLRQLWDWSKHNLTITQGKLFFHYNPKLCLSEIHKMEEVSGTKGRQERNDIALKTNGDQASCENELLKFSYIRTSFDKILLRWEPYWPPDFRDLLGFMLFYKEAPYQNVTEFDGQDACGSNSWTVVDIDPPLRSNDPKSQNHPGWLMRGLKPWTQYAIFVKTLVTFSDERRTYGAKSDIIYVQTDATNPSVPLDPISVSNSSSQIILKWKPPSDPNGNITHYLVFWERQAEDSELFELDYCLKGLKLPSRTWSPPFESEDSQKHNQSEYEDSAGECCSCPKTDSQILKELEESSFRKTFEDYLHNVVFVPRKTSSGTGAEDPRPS
Sequence of Insulin receptor (Homo sapiens) (P06213 763-1382 limits assumed): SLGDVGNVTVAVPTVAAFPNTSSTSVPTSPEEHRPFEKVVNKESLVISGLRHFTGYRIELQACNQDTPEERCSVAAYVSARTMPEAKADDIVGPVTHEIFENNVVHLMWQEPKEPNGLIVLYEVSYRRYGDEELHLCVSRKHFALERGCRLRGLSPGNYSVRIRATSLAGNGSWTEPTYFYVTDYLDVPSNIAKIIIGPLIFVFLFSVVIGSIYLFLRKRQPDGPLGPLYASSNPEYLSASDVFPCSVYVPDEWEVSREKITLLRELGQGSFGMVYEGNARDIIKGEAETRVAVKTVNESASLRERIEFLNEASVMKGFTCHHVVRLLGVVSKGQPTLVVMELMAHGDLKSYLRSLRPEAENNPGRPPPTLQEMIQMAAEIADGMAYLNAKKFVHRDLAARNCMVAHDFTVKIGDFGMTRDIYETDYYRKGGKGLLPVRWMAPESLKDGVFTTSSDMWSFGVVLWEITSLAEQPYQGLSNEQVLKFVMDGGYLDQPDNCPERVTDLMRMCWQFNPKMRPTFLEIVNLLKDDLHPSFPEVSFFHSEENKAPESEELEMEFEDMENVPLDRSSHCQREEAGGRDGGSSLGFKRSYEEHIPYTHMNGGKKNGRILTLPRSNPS
Procedure, shortened: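 Recombinant human IR cytoplasmic domain (200 ng) in 50 mM Tris pH 7.4 with 2 mM MnCl2, 10 mM MgCl2, 50 µM ATP and [γ-32P]ATP (10 µCi) was incubated with varied compound concentrations for 10 min at 25 °C. Incorporated label was measured by scintillation counting, either of excised SDS-PAGE bands or of TCA precipitates washed with phosphoric acid.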

Rattus norvegicus [3] = test: Reduction in blood glucose level in streptozotocin-induced hypoinsulinemic CD rat at 50 mg/kg, ip after 30 mins after glucose loading by oral glucose tolerance test; type: functional; parameters: scale not given: the % may be the effect or the level left
Procedure, shortened: (§2)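 Male CD IGS rats (250-300 g) received streptozotocin 60 mg/kg ip and were enrolled if fed glucose was ≥250 mg/dL. On day 4 post-STZ they were fasted overnight and randomized on baseline glucose (n = 12/group). They got compound or PBS, then a 50% dextrose load by gavage (4 mL/kg). Tail blood glucose was read by glucometer, and groups were compared by unpaired t test.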

[4] = biological target: Insulin receptor (Homo sapiens) (UniProt P06213); test: Activation of human insulin receptor overexpressed in mouse 3T3-HIR cells assessed as increase in phosphotyrosine at >=18 uM in absence of insulin; type: cell-based
[5] = biological target: Insulin receptor (Homo sapiens) (UniProt P06213); test: Activation of human insulin receptor overexpressed in mouse 3T3-HIR cells assessed as increase in phosphotyrosine at 3 uM in presence of insulin; type: cell-based
3T3-L1 [6] = test: Increase in GLUT4 content in mouse 3T3-L1 cell plasma membrane at 56 uM in presence of insulin; type: functional
3T3-L1 [7] = test: Increase in glucose transport in mouse 3T3-L1 cells at 50 uM in absence of insulin; type: functional; procedure, shortened: as §1
3T3-L1 [8] = test: Increase in glucose transport in mouse 3T3-L1 cells at 30 uM in absence of insulin; type: functional; procedure, shortened: as §1
Rattus norvegicus [9] = test: Reduction in blood glucose level in streptozotocin-induced hypoinsulinemic CD rat at 1000 mg/kg, po after 30 mins after glucose loading by oral glucose tolerance test; type: functional; parameters: scale not given: the % may be the effect or the level left; procedure, shortened: as §2
3T3-L1 [10] = test: Increase in insulin-stimulated glucose transport in mouse 3T3-L1 cells at >=30 uM in presence of insulin; type: functional, cell-based

Row | Compound | EC50 (Insulin receptor) | other results
1 | O=C(Nc1ccc2c(O)cc(S(=O)(=O)Nc3cccc(C(F)(F)F)c3)cc2c1)Nc1ccc2c(O)cc(S(=O)(=O)Nc3cccc(C(F)(F)F)c3)cc2c1 | > 200 µM | –
2 | CN(C(=O)N(C)c1ccc2ccc(S(=O)(=O)Nc3ccc(Cl)c(C(=O)O)c3)cc2c1)c1ccc2ccc(S(=O)(=O)Nc3ccc(Cl)c(C(=O)O)c3)cc2c1 | > 200 µM | –
3 | O=C(Nc1ccc2c(O)cc(S(=O)(=O)Nc3cccc(CO)c3)cc2c1)Nc1ccc2c(O)cc(S(=O)(=O)Nc3cccc(CO)c3)cc2c1 | > 200 µM | –
4 | O=C(Nc1ccc2ccc(S(=O)(=O)O)cc2c1)Nc1ccc2ccc(S(=O)(=O)Nc3ccc(O)c(C(=O)O)c3)cc2c1 | > 200 µM | –
5 | NC(=Nc1ccc2ccc(S(=O)(=O)Nc3ccc(Cl)c(C(=O)O)c3)cc2c1)Nc1ccc2ccc(S(=O)(=O)Nc3ccc(Cl)c(C(=O)O)c3)cc2c1 | 179 µM | –
6 | N#CN=C(Nc1ccc2ccc(S(=O)(=O)Nc3ccc(Cl)c(C(=O)O)c3)cc2c1)Nc1ccc2ccc(S(=O)(=O)Nc3ccc(Cl)c(C(=O)O)c3)cc2c1 | > 200 µM | –
7 | O=C(Nc1ccc2ccc(S(=O)(=O)Nc3cccc(C(=O)O)c3O)cc2c1)Nc1ccc2ccc(S(=O)(=O)Nc3cccc(C(=O)O)c3O)cc2c1 | 150 µM | –
8 | N#Cc1cccc(NS(=O)(=O)c2ccc3ccc(NC(=O)Nc4ccc5ccc(S(=O)(=O)Nc6cccc(C#N)c6)cc5c4)cc3c2)c1 | > 200 µM | –
9 | O=C(Nc1ccc2ccc(S(=O)(=O)O)cc2c1)Nc1ccc2ccc(S(=O)(=O)Nc3ccc(Cl)c(S(=O)(=O)O)c3)cc2c1 | > 200 µM | –
10 | O=C(O)Cc1cccc(NS(=O)(=O)c2cc(O)c3ccc(NC(=O)Nc4ccc5c(O)cc(S(=O)(=O)Nc6cccc(CC(=O)O)c6)cc5c4)cc3c2)c1 | > 200 µM | –
11 | O=C(Nc1ccc2ccc(C(=O)Nc3cccc(S(=O)(=O)O)c3)cc2c1)Nc1ccc2ccc(C(=O)Nc3cccc(S(=O)(=O)O)c3)cc2c1 | > 200 µM | –
12 | NS(=O)(=O)c1cccc(NS(=O)(=O)c2ccc3ccc(NC(=O)Nc4ccc5ccc(S(=O)(=O)Nc6cccc(S(N)(=O)=O)c6)cc5c4)cc3c2)c1 | > 200 µM | –
13 | O=C(Nc1ccc2c(O)cc(S(=O)(=O)Nc3ccccc3C(=O)O)cc2c1)Nc1ccc2c(O)cc(S(=O)(=O)Nc3ccccc3C(=O)O)cc2c1 | 93 µM | –
14 | O=C(Nc1ccc2ccc(S(=O)(=O)Nc3cccc(O)c3)cc2c1)Nc1ccc2ccc(S(=O)(=O)Nc3cccc(O)c3)cc2c1 | > 200 µM | –
15 | O=C(Nc1ccc2ccc(S(=O)(=O)Nc3ccc(C(=O)O)cc3)cc2c1)Nc1ccc2ccc(S(=O)(=O)Nc3ccc(C(=O)O)cc3)cc2c1 | 183 µM | –
16 | O=C(O)c1cc(NS(=O)(=O)c2ccc3ccc(NCCNc4ccc5ccc(S(=O)(=O)Nc6ccc(Cl)c(C(=O)O)c6)cc5c4)cc3c2)ccc1Cl | > 200 µM | –
17 | O=C(O)c1cc(NS(=O)(=O)c2ccc3ccc(NC(=S)Nc4ccc5ccc(S(=O)(=O)Nc6ccc(Cl)c(C(=O)O)c6)cc5c4)cc3c2)ccc1Cl | 162 µM | –
18 | O=C(Nc1ccc2ccc(S(=O)(=O)Nc3ccc(S(=O)(=O)O)cc3)cc2c1)Nc1ccc2ccc(S(=O)(=O)Nc3ccc(S(=O)(=O)O)cc3)cc2c1 | 94 µM | –
19 | O=C(Nc1ccc2c(O)cc(S(=O)(=O)Nc3cccc(C(=O)O)c3Cl)cc2c1)Nc1ccc2c(O)cc(S(=O)(=O)Nc3cccc(C(=O)O)c3Cl)cc2c1 | 121 µM | –
20 | CNC(=Nc1ccc2ccc(S(=O)(=O)Nc3ccc(Cl)c(C(=O)O)c3)cc2c1)Nc1ccc2ccc(S(=O)(=O)Nc3ccc(Cl)c(C(=O)O)c3)cc2c1 | > 200 µM | –
21 | O=C(Nc1ccc2ccc(S(=O)(=O)Nc3cccc([N+](=O)[O-])c3)cc2c1)Nc1ccc2ccc(S(=O)(=O)Nc3cccc([N+](=O)[O-])c3)cc2c1 | > 200 µM | –
22 | CC(=O)N(CCN(C(C)=O)c1ccc2ccc(S(=O)(=O)Nc3ccc(Cl)c(C(=O)O)c3)cc2c1)c1ccc2ccc(S(=O)(=O)Nc3ccc(Cl)c(C(=O)O)c3)cc2c1 | > 200 µM | –
23 | O=C(Nc1ccc2ccc(S(=O)(=O)Nc3ccccc3)cc2c1)Nc1ccc2ccc(S(=O)(=O)Nc3ccccc3)cc2c1 | > 200 µM | –
24 | O=C(Nc1ccc2c(O)cc(S(=O)(=O)Nc3ccc(C(=O)O)cc3)cc2c1)Nc1ccc2c(O)cc(S(=O)(=O)Nc3ccc(C(=O)O)cc3)cc2c1 | 103 µM | –
25 | O=C(Nc1ccc2ccc(C(=O)Nc3cccc(C(=O)O)c3)cc2c1)Nc1ccc2ccc(C(=O)Nc3cccc(C(=O)O)c3)cc2c1 | > 200 µM | –

Now from value to molecule, other results behind:

Row | EC50 (Insulin receptor) | Compound | other results
26 | 16 µM | O=C(Nc1ccc2ccc(S(=O)(=O)Nc3ccc(Cl)c(C(=O)O)c3)cc2c1)Nc1ccc2ccc(S(=O)(=O)Nc3ccc(Cl)c(C(=O)O)c3)cc2c1 | –
27 | 91 µM | CN(c1cccc(S(=O)(=O)O)c1)S(=O)(=O)c1ccc2ccc(NC(=O)Nc3ccc4ccc(S(=O)(=O)N(C)c5cccc(S(=O)(=O)O)c5)cc4c3)cc2c1 | –
28 | 40 µM | O=C(Nc1ccc2ccc(S(=O)(=O)Nc3ccc([N+](=O)[O-])c(C(=O)O)c3)cc2c1)Nc1ccc2ccc(S(=O)(=O)Nc3ccc([N+](=O)[O-])c(C(=O)O)c3)cc2c1 | –
29 | 18 µM | O=C(Nc1ccc2c(O)cc(S(=O)(=O)Nc3ccc(Cl)c(C(=O)O)c3)cc2c1)Nc1ccc2c(O)cc(S(=O)(=O)Nc3ccc(Cl)c(C(=O)O)c3)cc2c1 | –
30 | 90 µM | O=C(Nc1ccc2c(O)c(/N=N/c3ccc(/N=N/c4ccc(S(=O)(=O)O)cc4)cc3S(=O)(=O)O)c(S(=O)(=O)O)cc2c1)Nc1ccc2c(O)cc(S(=O)(=O)O)c(/N=N/c3ccc(/N=N/c4ccc(S(=O)(=O)O)cc4)cc3S(=O)(=O)O)c2c1 | Activity [1]: inactive; Activity [2]: Dose-dependent effect
31 | 6 µM | O=C(Nc1ccc2ccc(S(=O)(=O)Nc3ccc(Cl)c(S(=O)(=O)O)c3)cc2c1)Nc1ccc2ccc(S(=O)(=O)Nc3ccc(Cl)c(S(=O)(=O)O)c3)cc2c1 | –
32 | 41 µM | O=C(Nc1ccc2ccc(S(=O)(=O)Nc3ccccc3C(=O)O)cc2c1)Nc1ccc2ccc(S(=O)(=O)Nc3ccccc3C(=O)O)cc2c1 | –
33 | 54 µM | O=C(Nc1ccc2ccc(S(=O)(=O)Nc3cccc(-c4nn[nH]n4)c3)cc2c1)Nc1ccc2ccc(S(=O)(=O)Nc3cccc(-c4nn[nH]n4)c3)cc2c1 | –
34 | 43 µM | O=C(Nc1ccc2c(O)cc(S(=O)(=O)Nc3ccc(O)c(C(=O)O)c3)cc2c1)Nc1ccc2c(O)cc(S(=O)(=O)Nc3ccc(O)c(C(=O)O)c3)cc2c1 | –
35 | 5 µM | O=C(Nc1ccc2c(O)cc(S(=O)(=O)Nc3ccc(Cl)c(S(=O)(=O)[O-])c3)cc2c1)Nc1ccc2c(O)cc(S(=O)(=O)Nc3ccc(Cl)c(S(=O)(=O)[O-])c3)cc2c1.[Na+].[Na+] | Activity (Rattus norvegicus [3]): 25%; Activity [4]: Active; Activity [5]: 75%; Activity (3T3-L1 [6]): 85%; Activity (3T3-L1 [7]): 875%; Activity (3T3-L1 [8]): 340%; Activity (Rattus norvegicus [9]): 32%; Activity (3T3-L1 [10]): Active
36 | 22 µM | O=C(Nc1ccc2ccc(S(=O)(=O)Nc3cccc(S(=O)(=O)O)c3)cc2c1)Nc1ccc2ccc(S(=O)(=O)Nc3cccc(S(=O)(=O)O)c3)cc2c1 | –
37 | 24 µM | O=C(Nc1ccc2ccc(S(=O)(=O)Nc3cccc(C(=O)O)c3)cc2c1)Nc1ccc2ccc(S(=O)(=O)Nc3cccc(C(=O)O)c3)cc2c1 | –
38 | 43 µM | O=C(Nc1ccc2c(O)cc(S(=O)(=O)Nc3cccc(C(=O)O)c3)cc2c1)Nc1ccc2c(O)cc(S(=O)(=O)Nc3cccc(C(=O)O)c3)cc2c1 | –
39 | 73 µM | O=C(Nc1ccc2c(O)cc(S(=O)(=O)Nc3cccc(-c4nn[nH]n4)c3)cc2c1)Nc1ccc2c(O)cc(S(=O)(=O)Nc3cccc(-c4nn[nH]n4)c3)cc2c1 | –
40 | 26 µM | O=C(Nc1ccc2c(O)cc(S(=O)(=O)Nc3cccc(S(=O)(=O)O)c3)cc2c1)Nc1ccc2c(O)cc(S(=O)(=O)Nc3cccc(S(=O)(=O)O)c3)cc2c1 | Activity [2]: Dose-dependent effect
41 | 56 µM | O=C(O)c1cc(NS(=O)(=O)c2ccc3ccc(N4CCN(c5ccc6ccc(S(=O)(=O)Nc7ccc(Cl)c(C(=O)O)c7)cc6c5)C4=O)cc3c2)ccc1Cl | –
42 | 9 µM | O=C(Nc1ccc2ccc(S(=O)(=O)Nc3ccc(O)c(C(=O)O)c3)cc2c1)Nc1ccc2ccc(S(=O)(=O)Nc3ccc(O)c(C(=O)O)c3)cc2c1 | –
